Results published in article PMC5188857 (Brazilian Journal of Medical and Biological Research, 2016).
Several values for one entry are separate records, joined by “and”; a condition that tells them apart may be missing. Identical values can stand only once. Like-named read-outs stand apart in the source and are kept apart here.

How the values were obtained:
Solubility at pH 7.4 = type: physicochemical; conditions: 50 mM sodium phosphate buffer
Procedure, shortened: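 Working stock was spiked into 50 mM sodium phosphate buffer, pH 7.4, and held 2 h; concentrations up to 100 µM were tested. Samples were centrifuged at 1,000 g for 20 min at room temperature. Supernatant was diluted 1:1 in acetonitrile and quantified by LC-MS/MS (phenyl column, positive-ion MRM, internal standard).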

[1] = Plasma protein binding by equilibrium dialysis, rat plasma; type: in vitro ADME; conditions: 10 µM, means±SD, n=6
Procedure, shortened: (§1)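 Equilibrium dialysis used plasma (human or rat) spiked with 10 µM test compound in the donor side against phosphate buffer in the acceptor side. Plates were sealed and incubated 6 h at 37°C, 60 rpm, 5% CO2. Diclofenac (5 µM) served as positive control. Bound percentage is given as mean±SD, n=6.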

[2] = Plasma protein binding by equilibrium dialysis, human plasma; type: in vitro ADME; conditions: 10 µM, means±SD, n=6
Procedure, shortened: as §1

[3] = Permeability on MDCK-MDR1 cell monolayer; type: in vitro ADME; conditions: dog; for Papp B→A at 129 min: MDCK-MDR1; for Papp A→B at 129 min: MDCK-MDR1, Papp apical to basolateral, MDCK-MDR1 monolayer, n=3
MDCK-MDR1 cells = test: Permeability on MDCK-MDR1 cell monolayer; type: in vitro ADME; conditions: MDCK-MDR1 monolayer, n=3
P-gp = test: Permeability on MDCK-MDR1 cell monolayer; type: in vitro ADME; conditions: dog, MDCK-MDR1
Plasma stability, rat = type: in vitro ADME
Procedure, shortened: (§2)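 Test-compound-spiked rat or human plasma was incubated 6 h at 37°C. Percent recovery was then determined, reported as mean±SD, n=6.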

Plasma stability, human = type: in vitro ADME
Procedure, shortened: as §2

[4] = In vitro metabolism in rat liver microsomes; type: in vitro ADME
[5] = In vitro metabolism in human liver microsomes; type: in vitro ADME
[6] = In vitro metabolism in rat hepatocytes; type: in vitro ADME; conditions: rat, hepatocytes
rat hepatocytes = test: In vitro metabolism in rat hepatocytes; type: in vitro ADME; conditions: rat hepatocytes, 0.5 µM
[7] = In vitro metabolism in human hepatocytes; type: in vitro ADME; conditions: human, hepatocytes
human hepatocytes = test: In vitro metabolism in human hepatocytes; type: in vitro ADME; conditions: human hepatocytes, 0.5 µM, two separate experiments
CYP2D6 = CYP2D6 (Homo sapiens, UniProt P10635); test: CYP profiling with purified isozyme; type: in vitro ADME; conditions: purified human CYP2D6 isozyme (Cypex)
CYP2D6, sequence (P10635 whole entry): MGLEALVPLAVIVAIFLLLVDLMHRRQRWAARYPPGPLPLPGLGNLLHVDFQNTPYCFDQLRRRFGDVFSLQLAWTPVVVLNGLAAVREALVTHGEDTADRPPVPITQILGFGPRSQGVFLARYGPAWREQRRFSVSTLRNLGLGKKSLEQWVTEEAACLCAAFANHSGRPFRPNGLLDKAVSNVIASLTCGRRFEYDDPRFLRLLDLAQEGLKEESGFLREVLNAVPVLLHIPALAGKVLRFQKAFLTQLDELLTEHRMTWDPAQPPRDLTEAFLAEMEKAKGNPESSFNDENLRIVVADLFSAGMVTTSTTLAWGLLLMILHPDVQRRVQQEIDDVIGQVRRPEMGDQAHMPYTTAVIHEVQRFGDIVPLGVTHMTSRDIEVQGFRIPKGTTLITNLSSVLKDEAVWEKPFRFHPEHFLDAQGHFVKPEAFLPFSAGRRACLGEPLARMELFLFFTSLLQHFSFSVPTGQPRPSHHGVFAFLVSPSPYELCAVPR
Procedure, shortened: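 Purified human recombinant CYP isozyme ([…]) was pre-incubated 10 min, then run with 0.5 µM test compound and 2 mM NADPH in phosphate buffer at 37°C. CYP-specific probe substrates were incubated separately. Parent loss over time was measured by LC-MS/MS. Half-life came from nonlinear regression to a first-order decay equation.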

CYP3A4 = CYP3A4 (Homo sapiens, UniProt P08684); test: CYP inhibition in human liver microsomes; type: in vitro ADME
CYP3A4, sequence (P08684 whole entry): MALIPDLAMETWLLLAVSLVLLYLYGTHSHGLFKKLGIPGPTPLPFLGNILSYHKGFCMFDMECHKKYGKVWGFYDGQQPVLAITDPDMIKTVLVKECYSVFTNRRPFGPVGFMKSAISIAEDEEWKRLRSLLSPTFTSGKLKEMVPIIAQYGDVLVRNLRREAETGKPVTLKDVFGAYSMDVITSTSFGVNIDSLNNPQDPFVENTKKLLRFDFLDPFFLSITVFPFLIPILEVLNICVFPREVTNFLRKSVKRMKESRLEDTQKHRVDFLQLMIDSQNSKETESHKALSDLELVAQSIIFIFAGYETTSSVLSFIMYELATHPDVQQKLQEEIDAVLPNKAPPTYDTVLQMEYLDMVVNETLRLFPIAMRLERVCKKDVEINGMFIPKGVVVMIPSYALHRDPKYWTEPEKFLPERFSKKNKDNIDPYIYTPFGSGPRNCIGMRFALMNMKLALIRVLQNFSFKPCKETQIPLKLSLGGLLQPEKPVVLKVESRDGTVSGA

mice motor coordination = test: Rota-rod test; type: in vivo; conditions: 10 µg/kg iv, 3, 10 and 30 min after administration
Procedure, shortened: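 Adult male Swiss Webster mice (~40 g) were trained 1 day and 1 h before testing. Only those staying ≥1 min without falling were used. Test compound (10 µg/kg) or saline was given iv via the orbital plexus, 6 mice per group. At 3, 10 and 30 min, falls were counted over a 4-min observation, with latency to each fall recorded.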

mice = test: Acute toxicity test, single dose; type: in vivo; conditions: for Body temperature: 100 μg/kg ip
Procedure, shortened: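 Female Swiss Webster mice (25–30 g), 6 per condition, got a single ip dose of 100 μg/kg test compound, with saline controls. Behaviour, motor coordination, muscle tone, CNS and autonomic signs, water and food intake and lethality were scored during the first hour, at 2, 4 and 8 h, then daily to day 14. Anal-probe body temperature was taken before dosing and at 30 and 60 min.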

[8] = cited from earlier work
[9] = single dose 100 μg/kg ip, 14 days observation

COc1ccc(CCN2CCN(c3ccccc3OC)CC2)cc1OC.Cl [LDT5, 1-(2-methoxyphenyl)-4-[2-(3,4-dimethoxyphenyl)ethyl]piperazine monohydrochloride]
solubility at 2 h (Solubility at pH 7.4): ≥ 100 µM | Binding to plasma proteins [1]: 80±2% | Binding to plasma proteins [2]: 73±1% | Papp B→A at 129 min [3]: 32.4 ± 1.1 ×10⁻⁶ cm/s | Papp A→B at 129 min [3]: ~32 ×10⁻⁶ cm/s | Papp apical to basolateral (MDCK-MDR1 cells): 32.2±1.1 ×10^-6 cm/s | efflux ratio at 129 min (P-gp): 1 | recovery at 6 h (Plasma stability, rat): 87 ± 4% | recovery at 6 h (Plasma stability, human): 91 ± 4% | half-life at 0.5 µM ([4]; male, Sprague Dawley, rat, liver microsomes): 10 min | Intrinsic clearance ([4]; rat liver microsomes, 0.5 µM, two separate experiments): 6.4 mL·min^-1·g liver^-1 and 6.7 mL·min^-1·g liver^-1 | half-life at 0.5 µM ([5]; both, human, liver microsomes): > 30 min | Intrinsic clearance ([5]; human liver microsomes, 0.5 µM): < 0.6 mL·min^-1·g liver^-1 | half-life at 0.5 µM [6]: 11 min | Intrinsic clearance (rat hepatocytes): > 2 mL·min^-1·g liver^-1 | half-life at 0.5 µM [7]: 120 min | Intrinsic clearance (human hepatocytes): < 0.2 mL·min^-1·g liver^-1 and 0.22 mL·min^-1·g liver^-1 | half-life at 0.5 µM (CYP2D6): 5 min | IC50 (CYP3A4): > 100 µM | IC50 (CYP3A4; read-out: IC50 CYP3A4, human liver microsomes, substrate testosterone): > 100 µM | Effect on motor coordination (rota-rod) (mice motor coordination): no acute effect on mice motor coordination | Body temperature (mice; 30 min after administration): 35.5±0.2 °C | Body temperature (mice; 60 min after administration): 35.17±0.31 °C | Changes in behavior (mice; [9]): no changes in behavior | Lethality (mice; [9]): no lethality

C=C[C@H]1C[N@@]2CC[C@H]1C[C@@H]2[C@@H](O)c1ccnc2ccc(OC)cc12 [quinidine, reference compound]
Papp B→A at 129 min [3]: 39.5 ± 2.8 ×10⁻⁶ cm/s | Papp A→B at 129 min [3]: 0.19 ± 0.05 ×10⁻⁶ cm/s

CCOc1ccccc1OCCN[C@H](C)Cc1ccc(OC)c(S(N)(=O)=O)c1 [tamsulosin]
Binding to human plasma proteins [8]: around 99%
